Rows were chosen to be rich in hits. Some 1.9% of all compounds tested hit in one or more screens of this group.
NSD2 inh: blocks human histone methyltransferase NSD2. inhibition, % at 12.5 µM. NSD2 peptide methylation, AlphaScreen, 120 min. 310,000 tested, 0.54% active. AID 743445; in the data active means inhibition above about 50%
Casp6 inh: inhibitors of human caspase-6 | P55212 | purified caspase-6, Z-VEID-R110 cleavage fluorescence | inhibition, % at 12.5 µM | 350,000 tested, 0.53% active | AID 686996;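 active means mean inhibition across replicates at least about 35%, with every replicate also reaching that limit, limit read from the data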;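 further: 0% = median of neutral control wells and 100% = no fluorescence left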
UHRF1 binding: human UHRF1 methylated DNA binding inhibitors; Q96T88; UHRF1 binding to methylated oligo, TR-FRET; inhibition, % at 4.4 µM; 370,000 tested, 0.75% active; AID 687016; in the data active means inhibition above about 21%;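 further: UHRF1 SRA domain binding a hemimethylated CpG hairpin DNA probe; 0% = median of test compound wells and 100% = reference inhibitor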
TDP2 absorb: blocks human TDP2 phosphodiesterase activity | O95551 | inhibition, % at 12.8 µM | 370,000 tested, 0.34% active | recombinant TDP2, T5PNP hydrolysis, p-nitrophenol absorbance 415 nm;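 active means inhibition above the mean of all tested compounds plus 3 SD, set per campaign, cut at about 25% in these data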;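 further: 0% = DMSO with enzyme and 100% = buffer with substrate but no TDP2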
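System: recombinant human TDP2 / Amount: 120 nM TDP2 per well / Also added: 5 mM T5PNP chromogenic substrate / Doses: 12.8 µM single point, 1% DMSO / Incubation: 2 h at 37 °C / Detection: p-Nitrophenol epi absorbance / Evaluation: % inhibition relative to enzyme-containing and enzyme-free wells / Repeats: singlicate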
MBD2 DNA inh: MBD2-methylated oligo binding inhibition; TR-FRET, MBD2 binding to methylated oligonucleotide; inhibition, % at 4.4 µM; 370,000 tested, 0.31% active; in the data active means inhibition above about 13%
Target sequence (Q9UBB5 whole entry, looked up): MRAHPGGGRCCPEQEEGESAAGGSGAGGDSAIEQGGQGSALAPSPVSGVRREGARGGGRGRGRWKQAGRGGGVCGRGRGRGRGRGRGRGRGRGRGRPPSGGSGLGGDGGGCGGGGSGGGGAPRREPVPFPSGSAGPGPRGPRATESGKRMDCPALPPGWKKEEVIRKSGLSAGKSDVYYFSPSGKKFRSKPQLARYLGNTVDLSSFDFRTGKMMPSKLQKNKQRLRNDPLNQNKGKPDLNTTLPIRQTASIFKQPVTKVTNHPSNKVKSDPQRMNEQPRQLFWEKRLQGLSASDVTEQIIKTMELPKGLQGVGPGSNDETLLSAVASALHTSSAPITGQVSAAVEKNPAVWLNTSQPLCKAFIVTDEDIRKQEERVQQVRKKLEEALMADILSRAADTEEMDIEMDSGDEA
LEDGF integ inh: blocks HIV-1 LEDGF/p75-dependent DNA integration; AID 743269; TR-FRET IN-LEDGF/p75 DNA integration, Eu/Cy5; inhibition, % at 3.7 µM; 370,000 tested, 0.64% active;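 active means inhibition above the screen-wide mean plus 3 SD, cut at about 13% in these data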;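 further: signal is the Cy5 over europium emission ratio at 671 and 618 nm; 0% = plate median of compound wells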
* hit, by the source's call; / = not tested or not shown.

SMILES	NSD2 inh	Casp6 inh	UHRF1 binding	TDP2 absorb	MBD2 DNA inh	LEDGF integ inh
COc1cccc(NS(=O)(=O)c2ccc3c(c2)NC(=O)C(C)C(=O)N3)c1 (stereo not drawn)	/	-1	0	-1	-7	7
O=C(C1CCOCC1)N1C[C@H]2[C@@H](c3ccccc31)[C@H](CO)N2C(=O)c1ccccc1	/	-2	/	/	/	/
C[C@@H]1CN([C@@H](C)CO)C(=O)c2cccc(NC(=O)C3CCOCC3)c2O[C@H]1CN(C)S(C)(=O)=O	/	-1	/	/	/	/
O=C(C[C@H]1C=C[C@H](NC(=O)C2CCC2)[C@H](CO)O1)Nc1nccs1	/	0	/	/	/	/
CCCN1[C@H](C(=O)N[C@H](C)c2ccccc2)[C@@H](CO)[C@@H]2Cn3c(cccc3=O)[C@@H]21	/	2	/	/	/	/
CCN(C[C@H]1N[C@@](Cc2ccccc2)(C(=O)OC)[C@H]2C(=O)N(C)C(=O)[C@@H]12)S(=O)(=O)c1ccc(OC(F)(F)F)cc1	/	2	21*	6	2	2
O=C(CSc1nnc(Nc2ccccc2F)s1)NCc1ccco1	-6	/	1	-8	-6	1
N#Cc1ccc(-c2ccc([C@@H]3[C@H]4CN(C(=O)Nc5ccc(F)cc5)CCCCN4[C@H]3CO)cc2)cc1	/	-1	/	/	/	/
C[C@@H]1CN([C@@H](C)CO)S(=O)(=O)c2ccc(C3=CCCC3)cc2O[C@H]1CN(C)C(=O)C1CCOCC1	/	-3	/	/	/	/
C[C@@H]1CN([C@H](C)CO)C(=O)c2cc(N(C)C)ccc2O[C@@H](C)CCCCO[C@H]1CN(C)Cc1ccc(C(=O)O)cc1	/	-5	/	/	/	/
C[C@@H]1CN([C@@H](C)CO)C(=O)c2cc(NC(=O)C3CCCCC3)ccc2O[C@@H](C)CCCCO[C@H]1CN(C)C(=O)c1ccccc1	/	0	/	/	/	/
CNC(=O)CN(c1cc(C)ccc1OC)S(=O)(=O)c1ccc(C)cc1	3	/	41*	9	6	2
CC1CCCN(C(=O)Cn2nnc(-c3ccc([N+](=O)[O-])cc3)n2)C1 (stereo not drawn)	2	0	29*	-5	1	-2
CCN(C(=O)COC(=O)CNC(=O)c1ccc(C)cc1)c1c(N)n(Cc2ccccc2)c(=O)[nH]c1=O	122*	4	-2	-3	-2	-3
COC(=O)c1ccc(NC(=O)C2CCCN2C(=O)OCc2ccccc2)cc1 (stereo not drawn)	-3	-10	24*	3	5	4
CC1CCCCC1NC(=S)Nc1ccc(SC(F)F)cc1 (stereo not drawn)	-3	/	38*	6	1	0
CC(C)OCCCNC(=O)CN1C(=O)COc2ccc(S(=O)(=O)N3CCCCCC3)cc21	/	37*	1	-7	-1	-4
COc1ccc(NC(=O)Nc2ccc3c(c2)C(=O)N([C@@H](C)CO)C[C@@H](C)[C@H](CN(C)Cc2ccccc2)OCCCC[C@@H](C)O3)cc1	/	0	/	/	/	/
Cc1ccc(OCC(=O)NNC(=O)c2cccnc2)cc1	0	/	27*	4	8	4
CCOC(=O)c1cc2c(ccc3ccccc32)oc1=O	-6	1	29*	-6	-5	-3
CN(CC#CC1(O)c2ccccc2-c2ccccc21)Cc1ccccc1	11	/	23*	7	10	3
CC(C)Cn1c(N)c(C(=O)CSc2nnc(-c3ccco3)n2C)c(=O)n(C)c1=O	-1	3	33*	0	-1	0
Cn1c(=O)c2c(nc(N3CCc4ccccc4C3)n2Cc2ccccc2F)n(C)c1=O	5	/	-1	4	-2	-1
O=C(c1ccco1)c1coc2c1cc(O)c1ccccc12	13	47*	8	5	-1	0
Cc1cc(C(=O)COC(=O)c2cccc(O)c2)c(C)n1C1CC1	0	-2	27*	-6	1	4
SMILES	NSD2 inh	Casp6 inh	UHRF1 binding	TDP2 absorb	MBD2 DNA inh	LEDGF integ inh
COc1ccc2c(/C=N/Nc3ccc(C(=O)O)cc3)c[nH]c2c1	3	3	0	-6	3	-1
Cc1ccc(NS(=O)(=O)c2ccc(-c3cnc(C4CC4)o3)cc2)cc1	1	6	1	-17	-4	-2
CCC(=O)N(C)C[C@@H]1Oc2ncc(C#Cc3cccnc3)cc2C(=O)N([C@H](C)CO)C[C@@H]1C	/	1	/	/	/	/
COc1ccc(-c2c(C)oc3cc(O)cc(O)c3c2=O)cc1OC	/	4	-1	3	-2	0
O=c1oc(-c2ccccc2)cc(Cl)c1Cl	/	1	-4	27*	2	0
O=c1c2ccccc2ncn1Cc1ccc(Cl)c(Cl)c1	-1	-1	-2	-4	-2	-6
Cc1noc(C)c1S(=O)(=O)N(C)C[C@@H]1Oc2ccc(NC(=O)CCC(F)(F)F)cc2CC(=O)N([C@H](C)CO)C[C@H]1C	/	1	/	/	/	/
N#C/C(=C/c1ccc(O)c(O)c1)C(=O)NCc1ccc(Cl)cc1	78*	35*	0	-4	4	-3
Nc1ccc(C(=O)OCC(=O)NC2CC2)cc1[N+](=O)[O-]	-3	-2	-2	3	-3	-6
O=c1cc(-c2ccc(O)cc2)oc2cc(O)c([C@@H]3O[C@H](CO)[C@@H](O)[C@H](O)[C@H]3O)c(O)c12	/	6	-7	-9	1	3
COc1ccc(C(=O)NNC(=O)CCCCC(=O)NNC(=O)c2ccc(OC)cc2)cc1	2	-3	22*	10	8	4
CNC(=O)C[C@H]1CC[C@H]2[C@@H](COC[C@@H](O)CN2Cc2ccncc2)O1	/	-1	/	/	/	/
O=C(NC1CCN(Cc2ccccc2)CC1)c1cncc(Br)c1	-1	-5	21*	-7	9	-5
Cc1nccc2oc(=O)c(NC(=O)c3ccc(Cl)cc3)cc12	-2	0	0	8	2	-5
CCn1cc(C(=O)N[C@H](C(=O)NC(C)(C)CO)C(C)C)c(=O)c2cc3c(cc21)OCO3	-1	1	-2	25*	-4	0
O=C(C[C@@H]1CC[C@@H]2[C@H](COC[C@@H](O)CN2Cc2nccs2)O1)NCc1ccc(-c2ccccc2)cc1	/	-1	/	/	/	/
CC(CC(=O)Nc1ccc2c(c1)c(=O)n(C)n2-c1cccs1)c1ccccc1 (stereo not drawn)	-4	37*	-2	-1	-1	0
CC(C)(C)C(=O)[C@@H]1[C@@H]2C(=O)N(C3CCCCC3)C(=O)[C@@H]2[C@H]2c3ccccc3C=CN12	125*	/	-11	-4	-7	-5

High-throughput results from PubChem.
